Test results reported in PubChem BioAssay AID1737 (Vanderbilt High Throughput Screening Facility, 2009).
Inconclusive results are not listed. Active and inactive are the calls of the source.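 Rule for the calls: active = converged dose curve in at least two of three replicates, even with few points beside the midpoint; inactive = the rest, inconclusive results apart.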

molecular target: Solute carrier family 12 member 5 (Homo sapiens) (UniProt Q9H2X9); assay: modulation of KCC2-mediated Tl+ flux in HEK cells – cell-based, HEK293-KCC2, thallium flux, FluoZin2, sodium-free, assay 3, dose response (AID 1737); conditions: HEK293-KCC2, thallium flux FluoZin2 fluorescence, Na-free
Outline: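 System: KCC2-expressing HEK cells; measured by: FluoZin2 fluorescence, 480/540 nm; also added: thallium sulfate stimulus; repeats: triplicate wells per dose, each replicate fitted separately; compound: 11 doses, 3-fold steps, 30 µM top; control set: bumetanide as positive control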

Chain of Solute carrier family 12 member 5 (Homo sapiens) (Q9H2X9 whole entry, looked up): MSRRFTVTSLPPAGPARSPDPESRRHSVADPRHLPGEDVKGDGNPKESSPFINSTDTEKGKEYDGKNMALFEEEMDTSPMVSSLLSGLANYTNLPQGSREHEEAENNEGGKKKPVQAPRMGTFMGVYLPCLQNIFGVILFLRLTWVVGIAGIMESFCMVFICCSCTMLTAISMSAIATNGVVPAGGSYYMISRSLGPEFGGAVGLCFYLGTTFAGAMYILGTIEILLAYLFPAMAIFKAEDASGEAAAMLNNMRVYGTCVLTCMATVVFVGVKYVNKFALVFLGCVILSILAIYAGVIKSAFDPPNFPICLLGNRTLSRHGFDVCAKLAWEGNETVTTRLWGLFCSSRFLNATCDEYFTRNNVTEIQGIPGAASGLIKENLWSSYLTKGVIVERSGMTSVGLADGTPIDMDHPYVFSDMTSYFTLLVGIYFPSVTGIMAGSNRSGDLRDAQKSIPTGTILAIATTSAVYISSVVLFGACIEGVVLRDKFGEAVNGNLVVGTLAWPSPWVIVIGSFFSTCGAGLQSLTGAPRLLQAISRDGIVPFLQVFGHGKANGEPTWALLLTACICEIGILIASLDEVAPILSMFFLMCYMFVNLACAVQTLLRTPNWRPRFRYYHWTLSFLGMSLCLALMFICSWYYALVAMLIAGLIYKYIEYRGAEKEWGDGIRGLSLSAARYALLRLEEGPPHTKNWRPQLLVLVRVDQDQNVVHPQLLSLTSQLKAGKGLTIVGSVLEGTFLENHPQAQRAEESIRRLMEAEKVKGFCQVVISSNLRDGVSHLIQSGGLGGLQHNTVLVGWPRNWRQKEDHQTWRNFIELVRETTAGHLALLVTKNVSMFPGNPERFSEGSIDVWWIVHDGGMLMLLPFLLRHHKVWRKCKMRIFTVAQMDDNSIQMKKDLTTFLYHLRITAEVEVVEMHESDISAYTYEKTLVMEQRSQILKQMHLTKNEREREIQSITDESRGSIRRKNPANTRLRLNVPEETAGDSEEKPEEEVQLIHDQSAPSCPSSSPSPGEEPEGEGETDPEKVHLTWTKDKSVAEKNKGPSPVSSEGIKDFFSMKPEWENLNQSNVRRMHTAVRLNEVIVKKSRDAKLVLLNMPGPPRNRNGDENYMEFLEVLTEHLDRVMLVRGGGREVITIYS

| Compound | EC50 |
| --- | --- |
| COc1ccc(-c2nnc(-c3ccc(OCC(C)C)cc3)o2)cc1 | inactive |
| CCOc1cccc(C(=O)NC(=S)Nc2cccc(C)c2)c1 | inactive |
| O=c1c2ccccc2[nH]c(=S)n1CCN1CCC(=C(c2ccc(F)cc2)c2ccc(F)cc2)CC1 | inactive |
| O=[N+]([O-])c1ccc(-c2cn(-c3ccccc3F)c(=S)[nH]2)cc1 | 318 nM |
| Cc1onc(-c2ccccc2Cl)c1C(=O)NC(=S)Nc1ccc(C(C)C)cc1 | inactive |
| O=C(NC(=S)Nc1ccc2c(c1)OCO2)c1ccc(Cl)cc1 | inactive |
| COc1cccc(/C=c2\s/c(=C/C(=O)c3ccc(C)cc3)[nH]c2=O)c1OC | inactive |
| Cc1ccc(-c2n[nH]c(=S)n2/N=C/C=C\c2ccccc2[N+](=O)[O-])cc1 | inactive |
| O=C(NC(=S)Nc1cccc2cccnc12)c1cccs1 | inactive |
| Fc1cccc(F)c1/C=N/NC(=S)Nc1cccnc1 | inactive |
| CC(=O)c1cccc(NC(=S)NC(=O)c2ccc(C)cc2)c1 | 288 nM |
| COc1ccc(N2C(=S)N=C(Nc3cccc(C)c3)C23CCCCC3)cc1 | 417 nM |
| O=[N+]([O-])c1ccccc1/C=C/C=N/n1c(-c2ccc(Cl)cc2)n[nH]c1=S | inactive |
| NC(=S)N=Nc1c(O)n(Cc2ccccc2)c2ccccc12 | inactive |
